Measurements as given in ChEMBL document CHEMBL1122917, “Vinblastin-23-oyl amino acid derivatives: chemistry, physicochemical data, toxicity, and antitumor activities against P388 and L1210 leukemias” (J Med Chem, 1985).

What was measured:
Mus musculus [1] = experiment: Percent increase in life span at dose 60 mg/kg/day in 10 mice implanted with P388 leukemia cell line for 1,5,9 schedule days; format: functional
Mus musculus [2] = experiment: Percent increase in life span of DBA2 mice after inoculation with L1210 leukemia intravenously at a dose of 45 mg/kg per day; format: functional; conditions: route intravenous
In short: (§1)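 Female DBA2 mice inoculated iv on day 0 with 10^4 L1210 cells; drugs given iv as sulfate salts in physiological saline, mostly once on day 1. %ILS from all deaths and survivors as (T/C × 100) − 100; survivors scored on days 30 and 60.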

Mus musculus [3] = experiment: Percent increase in life span of DBA2 mice after inoculation with L1210 leukemia intravenously at a dose of 65 mg/kg per day; format: functional; conditions: route intravenous; in short: as §1
Mus musculus [4] = experiment: 7 Percent increase in life span at dose 75 mg/kg/day in 7 mice implanted with P388 leukemia cell line for 1,8,15 schedule day in Exp-1; format: functional
Mus musculus [5] = experiment: Number of survivors of DBA2 mice on 60th day after inoculation with L1210 leukemia cell line intravenously at a dose of 45 mg/kg/day; 0/10; format: functional; conditions: route intravenous
Mus musculus [6] = experiment: Number of survivors on 60th day at dose 60 mg/kg/day in 10 mice implanted with P388 leukemia cell line; 3/10; format: functional
Mus musculus [7] = experiment: Number of survivors on 60th day at dose 70 mg/kg/day in 10 mice implanted with P388 leukemia cell line; 0/11; format: functional
Mus musculus [8] = experiment: Percent increase in life span at dose 55 mg/kg/day in 7 mice implanted with P388 leukemia cell line for 1,8,15 schedule day; format: functional
Mus musculus [9] = experiment: Number of survivors of DBA2 mice on 30th day after inoculation with L1210 leukemia cell line intravenously at a dose of 60 mg/kg/day; 0/10; format: functional; conditions: route intravenous
Mus musculus [10] = experiment: Percent increase in life span of DBA2 mice after inoculation with L1210 leukemia intravenously at a dose of 60 mg/kg per day; format: functional; conditions: route intravenous; in short: as §1
Mus musculus [11] = experiment: Number of survivors of DBA2 mice on 30th day after inoculation with L1210 leukemia cell line intravenously at a dose of 58 mg/kg/day; 0/10; format: functional; conditions: route intravenous
Mus musculus [12] = experiment: Number of survivors on 30th day at dose 50 mg/kg/day in 10 mice implanted with P388 leukemia cell line; 7/10; format: functional
Mus musculus [13] = experiment: Percent increase in life span at dose 65 mg/kg/day in 10 mice implanted with P388 leukemia cell line; format: functional
In short: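 Female DBA2 mice inoculated iv on day 0 with 10^4 P388 cells; single iv treatment on day 1 with drug as sulfate salt in physiological saline. Survival followed; %ILS from all deaths and survivors as (T/C × 100) − 100, maximal MST 30 days; survivors counted on days 30 and 60. Most experiments confirmed three times.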

Mus musculus [14] = experiment: Percent increase in life span at dose 55 mg/kg/day in 10 mice implanted with P388 leukemia cell line for 1,5,9 schedule days; format: functional
Mus musculus [15] = experiment: Number of survivors on 60th day at dose 75 mg/kg/day in 7 mice implanted with P388 leukemia cell line for 1,8,15 scheduled days in Exp-1; 6/10; format: functional
Mus musculus [16] = experiment: Percent increase in life span at dose 6 mg/kg/day in 7 mice implanted with P388 leukemia cell line for 1,8,15 schedule days from Exp-2; format: functional
Mus musculus [17] = experiment: Number of survivors on 30th day at dose 5 mg/kg/day in 9 mice implanted with P388 leukemia cell line; 1/9; format: functional
Mus musculus [18] = experiment: Percent increase in life span of BDF1 mice after inoculation with P388 leukemia intraperitoneally at a dose of 4 mg/kg per day; conditions: P388, ip
Mus musculus [19] = experiment: Percent increase in life span of BDF1 mice after inoculation with P388 leukemia cells intraperitoneally at a dose of 0.33 mg/kg per day for 1-9 scheduled days; conditions: P388, ip
Mus musculus [20] = experiment: Number of survivors on 30th day at dose 9 mg/kg/day in 10 mice implanted with P388 leukemia cell line; […]; format: functional
Mus musculus [21] = experiment: Percent increase in life span at dose 4 mg/kg/day in 7 mice implanted with P388 leukemia cell line for 1,8,15 scheduled day from Exp-2; format: functional
Mus musculus [22] = experiment: Number of survivors of BDF1 mice on 30th day after inoculation with P388 leukemia cell line intraperitoneally at a dose of 2.7 mg/kg/day; 0/11; conditions: route intraperitoneal
Mus musculus [23] = experiment: Number of survivors of DBA2 mice on 60th day after inoculation with L1210 leukemia cell line intraperitoneally at a dose of 2.7 mg/kg/day; 0/10; format: functional; conditions: route intraperitoneal
Mus musculus [24] = experiment: Number of survivors of DBA2 mice on 30th day after inoculation with L1210 leukemia cell line intravenously at a dose of 0.5 mg/kg/day; 0/10; format: functional; conditions: route intravenous
Mus musculus [25] = experiment: Number of survivors of DBA2 mice on 60th day after inoculation with L1210 leukemia cell line intraperitoneally at a dose of 1 mg/kg/day; 0/10; format: functional; conditions: route intraperitoneal
Mus musculus [26] = experiment: Number of survivors of DBA2 mice on 30th day after inoculation with L1210 leukemia cell line intravenously at a dose of 5.5 mg/kg/day; 0/10; format: functional; conditions: route intravenous
Mus musculus [27] = experiment: Number of survivors of DBA2 mice on 30th day after inoculation with L1210 leukemia cell line intravenously at a dose of 2 mg/kg/day; 0/10; format: functional; conditions: route intravenous
Mus musculus [28] = experiment: Number of survivors on 60th day at dose 1 mg/kg/day in 10 mice implanted with P388 leukemia cell line; 0/10; format: functional
Mus musculus [29] = experiment: Percent increase in life span of DBA2 mice after inoculation with L1210 leukemia intravenously at a dose of 1 mg/kg per day; format: functional; conditions: route intravenous
Mus musculus [30] = experiment: Number of survivors of DBA2 mice on 30th day after inoculation with L1210 leukemia cell line intravenously at a dose of 1.5 mg/kg/day; 0/10; format: functional; conditions: route intravenous
Mus musculus [31] = experiment: Number of survivors of DBA2 mice on 60th day after inoculation with L1210 leukemia cell line intravenously at a dose of 1 mg/kg/day; 0/10; format: functional; conditions: route intravenous
Mus musculus [32] = experiment: Number of survivors on 30th day at dose 2.5 mg/kg/day in 10 mice implanted with P388 leukemia cell line; 0/10; format: functional
Mus musculus [33] = experiment: Percent increase in life span at dose 2.5 mg/kg/day in 7 mice implanted with P388 leukemia cell line for 1,8,15 scheduled days from Exp-2; format: functional
Mus musculus [34] = experiment: Number of survivors on 60th day at dose 3 mg/kg/day in 10 mice implanted with P388 leukemia cell line; 0/9; format: functional
Mus musculus [35] = experiment: Number of survivors on 60th day at dose 2.5 mg/kg/day in 10 mice implanted with P388 leukemia cell line; 0/10; format: functional
Mus musculus [36] = experiment: Number of survivors of DBA2 mice on 30th day after inoculation with L1210 leukemia cell line intravenously at a dose of 2.5 mg/kg/day; 0/11; format: functional; conditions: route intravenous
Mus musculus [37] = experiment: Number of survivors on 30th day at dose 5 mg/kg/day in 10 mice implanted with P388 leukemia cell line; 0/10; format: functional

## CCOC(=O)[C@H](Cc1c[nH]c2ccccc12)NC(=O)[C@@]1(O)[C@H](O)[C@]2(CC)C=CCN3CC[C@@]4(c5cc([C@@]6(C(=O)OC)C[C@H]7C[N@](CCc8c6[nH]c6ccccc86)C[C@](O)(CC)C7)c(OC)cc5N(C)[C@@]14C)[C@@H]32
Mus musculus [1]
  ILS at 60 mg/kg/day: > 426%
Mus musculus [2]
  ILS at 45 mg/kg/day: 92%
Mus musculus [3]
  ILS at 65 mg/kg/day: 71%
Mus musculus [4]
  ILS at 75 mg/kg/day: 108%
Mus musculus [5]
  Survivors: 0
Mus musculus [6]
  Survivors: 3
Mus musculus [7]
  Survivors: 0
Mus musculus [8]
  ILS at 55 mg/kg/day: 53%
Mus musculus [9]
  Survivors: 0
Mus musculus [10]
  ILS at 60 mg/kg/day: 58%
Mus musculus [11]
  Survivors: 0
Mus musculus [12]
  Survivors: 7
Mus musculus [13]
  ILS at 65 mg/kg/day: > 173%
Mus musculus [14]
  ILS at 55 mg/kg/day: > 426%
Mus musculus [15]
  Survivors: 6

## CCOC(=O)[C@@H](NC(=O)[C@@]1(O)[C@H](O)[C@]2(CC)C=CCN3CC[C@@]4(c5cc([C@@]6(C(=O)OC)C[C@H]7C[N@](CCc8c6[nH]c6ccccc86)C[C@](O)(CC)C7)c(OC)cc5N(C)[C@@]14C)[C@@H]32)[C@@H](C)CC
Mus musculus [16]
  ILS at 6 mg/kg/day: 200%
Mus musculus [17]
  Survivors: 1

## CC[C@]1(O)C[C@@H]2CN(CCc3c([nH]c4ccccc34)[C@@](C(=O)OC)(c3cc4c(cc3OC)N(C)[C@H]3[C@@](O)(C(=O)OC)[C@H](OC(C)=O)[C@]5(CC)C=CCN6CC[C@]43[C@@H]65)C2)C1 [VINBLASTINE]
Mus musculus [18]
  ILS at 4 mg/kg/day: 0%
Mus musculus [19]
  ILS at 0.33 mg/kg/day: 74%
Mus musculus [20]
  Survivors: 1
Mus musculus [21]
  ILS at 4 mg/kg/day: 35%

## CC[C@]1(O)C[C@H]2CN(CCc3c([nH]c4ccccc34)[C@@](C(=O)OC)(c3cc4c(cc3OC)N(C=O)[C@H]3[C@@](O)(C(=O)OC)[C@H](OC(C)=O)[C@]5(CC)C=CCN6CC[C@]43[C@@H]65)C2)C1 [VINCRISTINE]
Mus musculus [22]
  Survivors: 0
Mus musculus [23]
  Survivors: 0
Mus musculus [24]
  Survivors: 0
Mus musculus [25]
  Survivors: 0
Mus musculus [26]
  Survivors: 0
Mus musculus [27]
  Survivors: 0
Mus musculus [28]
  Survivors: 0
Mus musculus [29]
  ILS at 1 mg/kg/day: 10.7%
Mus musculus [30]
  Survivors: 0
Mus musculus [31]
  Survivors: 0

## CC[C@]1(O)C[C@@H]2CN(CCc3c([nH]c4ccccc34)[C@@](C(=O)OC)(c3cc4c(cc3OC)N(C)[C@H]3[C@@](O)(C(N)=O)[C@H](O)[C@]5(CC)C=CCN6CC[C@]43[C@@H]65)C2)C1 [VINDESINE]
Mus musculus [32]
  Survivors: 0
Mus musculus [33]
  ILS at 2.5 mg/kg/day: 13%
Mus musculus [34]
  Survivors: 0
Mus musculus [35]
  Survivors: 0
Mus musculus [36]
  Survivors: 0
Mus musculus [37]
  Survivors: 0
